Experimental data pooled from the literature.
Target: Calcium/calmodulin-dependent protein kinase type 1D (CAMK1D, Homo sapiens, UniProt Q8IU85)

CCc1ccccc1C(=O)Nc1n[nH]c2c(C)c(F)c(C3C(C#N)=C(C)N(C)C(C)=C3C#N)cc12
remaining binding (cell-free assay, competition with immobilised ligand; 1 µM): 87%

O=C(NCCCN1CCOCC1)c1ccc(Nc2ncc(Cl)c(-c3ccc(Cl)s3)n2)cc1
remaining binding (binding, competition with immobilised ligand; 1 µM): 44%

c1cnn2ncc(-c3ccnc(N4CCC45COC5)n3)c2c1
remaining binding (binding; 1 µM): 89%

CNC(=O)c1ccc(Nc2ncc(C(F)(F)F)c(NCc3nccnc3N(C)S(C)(=O)=O)n2)cc1
remaining binding (cell-free assay, competition with immobilised ligand; 0.1 µM): 100%

C[C@H]1CCN(c2nccc(-c3cnn4ncccc34)n2)C1
remaining binding (binding; 1 µM): 95%

C=CC(=O)N1CCC(C(=O)NCC(=O)N2CCN(c3nc(-c4cnc(N)nc4C(F)F)nc(N4CCOCC4)n3)CC2)CC1
remaining binding (binding, competition with immobilised ligand; 1 µM): 100%

CN(C)c1ncc(F)c(-c2cnn3ncccc23)n1
remaining binding (binding; 1 µM): 78%

O=C(N[C@H]1CCCCC/C=C\C2C[C@@]2(C(=O)O)NC(=O)[C@@H]2C[C@@H](Oc3ccncc3)CN2C1=O)OC1CCCC1 (stereo partly shown)
remaining binding (cell-free assay, competition with immobilised ligand; 1 µM): 94%

CNC(=O)[C@@H]1CC[C@@H](n2c(-c3ccc4cnccc4c3)nc3ccc(C(=O)NCc4cccc(C(N)=O)c4)cc32)C1
remaining binding (binding, competition with immobilised ligand; 1 µM): 100%

CN(C)c1nccc(-c2cnn3ncccc23)n1
remaining binding (binding; 1 µM): 100%

CN([C@@H]1CCc2c(CC(=O)O)c3cc(S(C)(=O)=O)ccc3n2C1)S(=O)(=O)c1ccc(F)cc1
remaining binding (cell-free assay, competition with immobilised ligand; 1 µM): 99%

O=C(Nc1c[nH]nc1C(=O)NC1CCNCC1)c1cc(F)cc(F)c1
remaining binding (binding, competition with immobilised ligand; 1 µM): 100%

Nc1ncc2c(n1)-c1c([nH]c3ccc(C#CC4CC4)cc13)CCCC2
remaining binding (binding, competition with immobilised ligand; 1 µM): 100%

O=C(NCCCN1CCOCC1)c1ccc(Nc2nccc(-c3cc4ccccc4s3)n2)cc1
remaining binding (binding, competition with immobilised ligand; 1 µM): 48%

N[C@H]1CCN(c2nccc(-c3cnn4ncccc34)n2)C1
remaining binding (binding; 1 µM): 91%

CNC(=O)Nc1ccc2c(c1)[C@@]1(CC2)OC(=O)N(CC(=O)N(Cc2ccc(F)cc2)[C@@H](C)C(F)(F)F)C1=O
remaining binding (cell-free assay, competition with immobilised ligand; 1 µM): 100%

C[C@@H](c1ccc(-n2cnc3c(N)ncnc32)cc1)N1CCc2nn(C)c(Cc3ccccc3)c2C1=O
remaining binding (binding, competition with immobilised ligand; 0.1 µM): 95%

CN(C)c1nccc(-c2cnc3ncccn23)n1
remaining binding (binding; 1 µM): 80%

Cn1nc(C(=O)NCc2ccc(C(=O)O)cc2)cc1-c1ccc2[nH]ccc2c1
remaining binding (cell-free assay, competition with immobilised ligand; 0.1 µM): 95%

COc1cnc(Nc2cccc(S(N)(=O)=O)c2)nc1N1CCN(c2ccccc2)CC1
remaining binding (binding, competition with immobilised ligand; 1 µM): 100%

COc1ncc2cc3ccccc3nc2c1C#N
remaining binding (cell-free assay, competition with immobilised ligand; 5 µM): 98%

O=C(c1ccc(Nc2ncc(Cl)c(-c3ccc(Cl)s3)n2)cc1)N1CCC(N2CCCC2)CC1
remaining binding (binding, competition with immobilised ligand; 1 µM): 22%
